These results are taken from ChEMBL document CHEMBL1127542, “Inhibitors of acyl-CoA:cholesterol O-acyl transferase (ACAT) as hypocholesterolemic agents. 8. Incorporation of amide or amine functionalities into a series of disubstituted ureas and carbamates. Effects on ACAT inhibition in vitro and efficacy in vivo” (J Med Chem, 1994).

Molecules are shown by their SMILES. Where only a bound is given, the exact number is not on record here.

The species named for one experiment is Rattus norvegicus. The experiment can be described thus: Percent change in total cholesterol in cholic acid (0.5%)-cholesterol (1.5%)-peanut oil (5.5%)-fed rats. The class given is functional. In a few lines: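 Acute screen: rats given a single gavage dose, 50 mg/kg standard unless noted, suspended in carboxymethylcellulose plus Tween-20 in water, then a single high-fat, high-cholesterol meal (0.5% cholic acid, 1.5% cholesterol, 5.5% peanut oil). Overnight rise in plasma total cholesterol measured as % change versus control. Stomachs checked for food. ANOVA with Fisher's multiple range test, p<0.05.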

Experiment [1] deals with Sterol O-acyltransferase 1 (Oryctolagus cuniculus). The experiment in a line: In vitro inhibition of rabbit intestinal acyl coenzyme A:cholesterol acyltransferase using [1-14C]oleolyl-CoA.

In general, IC50 refers to the concentration needed to halve the response being measured. High values mean lower potency, low ones higher potency. In the case of `COc1ccc(C(=O)NC(C)(CNC(=O)Nc2c(C(C)C)cccc2C(C)C)c2ccccn2)cc1` (racemic), the Change in the experiment filed under Rattus norvegicus is on record as -23%. Besides, the half-inhibitory concentration (IC50) in experiment [1] amounted to 610 nM.
In the case of `COc1ccc(CNC(CNC(=O)Nc2c(C(C)C)cccc2C(C)C)CC(C)C)cc1` (stereo unspecified), the Change in the experiment filed under Rattus norvegicus is recorded as -32%. In experiment [1], this compound showed an IC50 of 50 nM.
Consider `COc1ccc(C(=O)NC2(CNC(=O)Nc3c(C(C)C)cccc3C(C)C)CCCC2)cc1`, for which the Change in the experiment listed under Rattus norvegicus is on record as -6%. In experiment [1], this compound returned a concentration for half-maximal inhibition (IC50) of 500 nM.
`CCCCCCCCCCCC(=O)NC(CNC(=O)Nc1c(C(C)C)cccc1C(C)C)c1ccccc1` (stereo unspecified): the Change in the experiment filed under Rattus norvegicus was -16%. Also, the concentration for half-maximal inhibition (IC50) in experiment [1] was found to be 77 nM.
For the compound `CCCCCCC(=O)NC(COC(=O)Nc1c(C(C)C)cccc1C(C)C)c1ccccc1` (stereo in doubt; 34a(-)), in the experiment listed under Rattus norvegicus, the Change is recorded as -2%. The IC50 in experiment [1] is 570 nM.
The matching figures for `COc1ccc(CNC(CNC(=O)Nc2c(C(C)C)cccc2C(C)C)c2ccccc2)cc1` (single isomer, unassigned; (-)): -45% and 39 nM.
As to `CC(C)c1cccc(C(C)C)c1NC(=O)NCC(NCc1cccnc1)c1ccccc1` (stereo unspecified), the Change in the experiment listed under Rattus norvegicus was -26%. The compound further showed a half-maximal inhibitory concentration (IC50) in experiment [1] of 370 nM.
As for `CC(C)c1cccc(C(C)C)c1NC(=O)NCC(NC(=O)c1cccc2ccccc12)c1ccccc1` (stereo unspecified), the Change in the experiment listed under Rattus norvegicus is recorded as -14%. The same compound returned an IC50 in experiment [1] of 970 nM.
Take `CC(C)c1cccc(C(C)C)c1NC(=O)NCC(NCc1ccco1)c1ccccc1` (single isomer, unassigned; (+)): the Change in the experiment filed under Rattus norvegicus is given as -23%. The same compound showed a 50% inhibitory concentration (IC50) in experiment [1] of 99 nM.
For `CCCCCCCCCCC(C)(C)C(=O)Nc1c(OC)cc(OC)cc1OC` [CL-976], the Change in the experiment filed under Rattus norvegicus is listed as -44%.
Turning to `CC(C)c1cccc(C(C)C)c1NC(=O)NCC(CNC(=O)c1ccccn1)c1ccccc1` (stereo unspecified), the Change in the experiment listed under Rattus norvegicus is recorded as -7%. In experiment [1], the half-inhibitory concentration (IC50) amounted to 300 nM.
Take `CCCCC(=O)NC(CNC(=O)Nc1c(C(C)C)cccc1C(C)C)c1ccccc1` (stereo unspecified): the Change in the experiment filed under Rattus norvegicus is recorded as -8%. The compound further came in with an IC50 in experiment [1] of 430 nM.
The compound `CC(C)c1cccc(C(C)C)c1NC(=O)NCC(CN(Cc1ccccc1)Cc1ccccc1)c1ccccc1` (stereo unspecified) came in with an IC50 in experiment [1] of 7600 nM.
For the compound `CC(C)c1cccc(C(C)C)c1NC(=O)NCC(NC(=O)c1ccco1)c1ccccc1` (stereo unspecified), in the experiment listed under Rattus norvegicus, the Change was -37%. The compound also yielded an IC50 in experiment [1] of 440 nM.
As to `Cc1ccc(CNC(CNC(=O)Nc2c(C(C)C)cccc2C(C)C)c2ccccc2)cc1` (racemic), the Change in the experiment listed under Rattus norvegicus was -45%. In experiment [1], this compound displayed an IC50 of 52 nM.
Consider `COc1ccc(CNC(CCSC)CNC(=O)Nc2c(C(C)C)cccc2C(C)C)cc1` (single isomer, unassigned; (+)), for which the Change in the experiment filed under Rattus norvegicus was -31%. For the same compound, in experiment [1], the IC50 was found to be 490 nM.
Regarding `CC(C)c1cccc(C(C)C)c1NC(=O)NCC(NCc1ccc(N(C)C)cc1)c1ccccc1` (single isomer, unassigned; (-)), the Change in the experiment listed under Rattus norvegicus is on record as -45%. In addition, the IC50 in experiment [1] worked out at 150 nM.
In the same order, the values of `CC(C)c1cccc(C(C)C)c1NC(=O)NCC(NCc1ccncc1)c1ccccc1` (single isomer, unassigned; (+)) are -19% and 1200 nM.
For `CCCCCNC(CNC(=O)Nc1c(C(C)C)cccc1C(C)C)c1ccccc1` (racemic), the Change in the experiment filed under Rattus norvegicus was -38%. The midpoint of inhibition in experiment [1], the IC50, lay at 110 nM.
Regarding `CC(C)c1cccc(C(C)C)c1NC(=O)NCC(NC(=O)c1ccccn1)c1ccccc1` (stereo unspecified), in the experiment filed under Rattus norvegicus, the Change is listed as -24%. 80 nM corresponded to half-maximal inhibition in experiment [1] (IC50).
Consider `CC(C)c1cccc(C(C)C)c1NC(=O)NCC(NCc1ccccn1)c1ccccc1` (stereo unspecified), for which the Change in the experiment listed under Rattus norvegicus is recorded as -15%. In addition, the IC50 in experiment [1] turned out to be 140 nM.
Turning to `CC(C)c1cccc(C(C)C)c1NC(=O)OCC(NC(=O)OC(C)(C)C)c1ccccc1` (stereo unspecified), the IC50 in experiment [1] stood at 2500 nM.
On to `CCCCCCCCCCCCCCCCCCNC(CNC(=O)Nc1c(C(C)C)cccc1C(C)C)c1ccccc1` (racemic), for which the Change in the experiment listed under Rattus norvegicus is -3%. Moreover, the IC50 in experiment [1] came out at 230 nM.
For the compound `CC(C)c1cccc(C(C)C)c1NC(=O)NCC(NCc1ccoc1)c1ccccc1` (stereo unspecified), the Change in the experiment listed under Rattus norvegicus is reported as -38%. The compound also showed an IC50 in experiment [1] of 48 nM.
As to `COc1ccc(CNC(CNC(=O)Nc2c(C(C)C)cccc2C(C)C)c2ccccc2)cc1` (stereo in doubt; 9m(+)), the Change in the experiment filed under Rattus norvegicus was -36%. The compound also yielded an IC50 in experiment [1] of 70 nM.
Take `CC(C)c1cccc(C(C)C)c1NC(=O)NCC(NC(=O)c1cc2ccccc2[nH]1)c1ccccc1` (stereo unspecified): the Change in the experiment listed under Rattus norvegicus is recorded as -3%. Moreover, 2300 nM corresponded to half-maximal inhibition in experiment [1] (IC50).
On to `CC(C)c1cccc(C(C)C)c1NC(=O)NCC(NC(=O)CCCCCBr)c1ccccc1` (stereo unspecified), for which the Change in the experiment filed under Rattus norvegicus is -36%. In experiment [1], this compound displayed an IC50 of 380 nM.
The matching figures for `COc1ccc(CNC(CNC(=O)Nc2c(C(C)C)cccc2C(C)C)Cc2ccccc2)cc1` (single isomer, unassigned; (-)): -30% and 270 nM.
As to `CC(C)c1cccc(C(C)C)c1NC(=O)NCC(NCc1ccc(N(C)C)cc1)c1ccccc1` (stereo in doubt; 9n(+)), the Change in the experiment listed under Rattus norvegicus is recorded as -56%. Also, the IC50 in experiment [1] is 60 nM.
The matching figures for `CC(C)c1cccc(C(C)C)c1NC(=O)NCC(NCC1CC1)c1ccccc1` (single isomer, unassigned; (-)): -51% and 64 nM.
In the case of `CC(C)c1cccc(C(C)C)c1NC(=O)NCC(NCc1cccc([N+](=O)[O-])c1)c1ccccc1` (single isomer, unassigned; (-)), the Change in the experiment listed under Rattus norvegicus was -32%. Further, in experiment [1], the half-maximal inhibitory concentration (IC50) amounted to 45 nM.
In the case of `CC(C)c1cccc(C(C)C)c1NC(=O)NCC(NC(=O)c1ccncc1)c1ccccc1` (stereo unspecified), the Change in the experiment filed under Rattus norvegicus was -12%. In addition, the midpoint of inhibition in experiment [1], the IC50, lay at 3200 nM.
In the same order, the values of `CC(C)c1cccc(C(C)C)c1NC(=O)NCC(NCc1cccs1)c1ccccc1` (single isomer, unassigned; (+)) are -19% and 51 nM.
The matching figures for `CC(C)c1cccc(C(C)C)c1NC(=O)NCC(NCc1ccc(O)c(CN(C)C)c1)c1ccccc1` (single isomer, unassigned; (-)): -46% and 490 nM.
Regarding `Cc1ccc(C(=O)NC(CNC(=O)Nc2c(C(C)C)cccc2C(C)C)c2ccccc2)cc1` (stereo unspecified), the Change in the experiment filed under Rattus norvegicus is on record as -1%. Besides, the 50% inhibitory concentration (IC50) in experiment [1] was determined as 350 nM.
As to `CC(C)c1cccc(C(C)C)c1NC(=O)NCC(NCc1ccccc1)c1ccccc1` (stereo in doubt; 9k(+)), the Change in the experiment listed under Rattus norvegicus is given as -41%. Further, it took 53 nM to reach half-maximal inhibition in experiment [1] (IC50).
The matching figures for `CCCCCCCCCCNC(CNC(=O)Nc1c(C(C)C)cccc1C(C)C)c1ccccc1` (racemic): -38% and 83 nM.
The matching figures for `CCCCCCCCCCCCCCCCCC(=O)NC(CNC(=O)Nc1c(C(C)C)cccc1C(C)C)c1ccccc1` (stereo unspecified): 8% and 1700 nM.
The matching figures for `CCCCCCCCCCCC(=O)NC(COC(=O)Nc1c(C(C)C)cccc1C(C)C)c1ccccc1` (stereo unspecified): -16% and 200 nM.
`CC(C)c1cccc(C(C)C)c1NC(=O)NCC(NC(=O)c1ccc(C(F)(F)F)cc1)c1ccccc1` (stereo unspecified): the Change in the experiment filed under Rattus norvegicus is on record as -9%. This compound also yielded an IC50 in experiment [1] of 510 nM.
`CC(C)c1cccc(C(C)C)c1NC(=O)NCC(NCc1ccccc1)c1ccccc1` (single isomer, unassigned; (-)): in the experiment listed under Rattus norvegicus, the Change is reported as -29%. Also, in experiment [1], the IC50 is 33 nM.
For the compound `CCCCCCCCCC(=O)NC(CNC(=O)Nc1c(C(C)C)cccc1C(C)C)c1ccccc1` (stereo unspecified), the Change in the experiment filed under Rattus norvegicus is -29%. The compound also gave a half-maximal inhibitory concentration (IC50) in experiment [1] of 590 nM.
In the case of `CCCCCCNC(CNC(=O)Nc1c(C(C)C)cccc1C(C)C)c1ccccc1` (racemic), in the experiment filed under Rattus norvegicus, the Change is listed as -41%. In experiment [1], the IC50 turned out to be 49 nM.
On to `CC(C)c1cccc(C(C)C)c1NC(=O)NCC(NCc1ccccc1C(F)(F)F)c1ccccc1` (single isomer, unassigned; (-)), for which the Change in the experiment filed under Rattus norvegicus is given as -42%. Besides, the IC50 in experiment [1] is 45 nM.
In the case of `CCCCCCCCCC(=O)NC(CNC(=O)Oc1c(C(C)C)cccc1C(C)C)c1ccccc1` (racemic), the Change in the experiment filed under Rattus norvegicus is on record as 25%. This compound showed an IC50 in experiment [1] of 760 nM.
As to `CC(C)c1cccc(C(C)C)c1NC(=O)NCC(NC(=O)c1cnccn1)c1ccccc1` (stereo unspecified), the Change in the experiment filed under Rattus norvegicus is given as -19%. In experiment [1], this compound showed an IC50 of 440 nM.
The compound `CC(C)c1cccc(C(C)C)c1NC(=O)NC(CNC(=O)c1ccccc1)c1ccccc1` (stereo unspecified) gave an IC50 in experiment [1] of 3600 nM.
Take `CC(C)c1cccc(C(C)C)c1NC(=O)NCC(CNCc1ccccc1)c1ccccc1` (stereo unspecified): the Change in the experiment filed under Rattus norvegicus is -46%. The compound further returned a half-maximal inhibitory concentration (IC50) in experiment [1] of 160 nM.
In the case of `COc1ccc(C(=O)NC(CNC(=O)Nc2c(C(C)C)cccc2C(C)C)C2CCCCC2)cc1` (racemic), in the experiment listed under Rattus norvegicus, the Change is listed as -15%. Further, in experiment [1], the half-maximal inhibitory concentration (IC50) was 250 nM.
As to `COc1ccccc1CNC(CNC(=O)Nc1c(C(C)C)cccc1C(C)C)c1ccccc1` (single isomer, unassigned; (-)), the Change in the experiment filed under Rattus norvegicus is listed as -23%. The same compound had an IC50 in experiment [1] of 45 nM.
For `CCCCCCCCCCCC(=O)NC(CNC(=O)Oc1c(C(C)C)cccc1C(C)C)c1ccccc1` (single isomer, unassigned; (-)), the Change in the experiment listed under Rattus norvegicus stood at 25%. In experiment [1], this compound registered an IC50 of 51 nM.
In the case of `COc1ccc(C(=O)NC(CNC(=O)Nc2c(C(C)C)cccc2C(C)C)c2ccccc2)cc1` (stereo unspecified), in the experiment listed under Rattus norvegicus, the Change was -7%. This compound displayed a half-inhibitory concentration (IC50) in experiment [1] of 330 nM.
Take `CC(C)c1cccc(C(C)C)c1NC(=O)NCC(Cc1ccccc1)NCc1ccccc1O` (stereo unspecified): the Change in the experiment listed under Rattus norvegicus is -37%. Moreover, the IC50 in experiment [1] amounted to 410 nM.
As to `CCCCCCC(=O)NC(COC(=O)Nc1c(C(C)C)cccc1C(C)C)c1ccccc1` (single isomer, unassigned; (+)), the IC50 in experiment [1] came to 5100 nM.
Still for that read-out and setting: as for `CC(C)c1cccc(C(C)C)c1NC(=O)NCC(CN(C)Cc1ccccc1)c1ccccc1` (stereo unspecified), the figure is more than 10000 nM.
In the case of `COc1ccc(C(=O)NC(C)(C)CNC(=O)Nc2c(C(C)C)cccc2C(C)C)cc1`, the Change in the experiment listed under Rattus norvegicus is recorded as -9%.
In the case of `CC(C)c1cccc(C(C)C)c1NC(=O)OCC(NCc1ccc(N(C)C)cc1)c1ccccc1.Cl` (stereo unspecified), in the experiment filed under Rattus norvegicus, the Change is reported as -23%.
